In PubChem BioAssay AID449761 (Broad Institute, 2010) one finds AC50 data, which are given here for 78 compounds.

SMILES strings stand for the structures. Inconclusive results are not listed. The source made the active and inactive calls.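 Rule for the calls: active = compounds raising caspase signal with fitted AC50 no more than tenfold above the top tested dose; inconclusive = flat curve at 30 to 70% activity, or unusable fit; inactive = the rest.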

The assay has as its system MEF WT non-primed, caspase-Glo luminescence, 3 h. Put plainly: caspase activation in non-primed cells, dose response, counter-screen for Bcl2-A1 inhibitor project, cell-based, caspase-Glo luminescence, 3 h (AID 449761). Put shortly:
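Assay system: Non-primed wild-type MEF cells; Quantity: 2500 cells per well; Doses: 100 nL compound added per well by pin transfer; Medium: RPMI-1640 plus 10% FBS; Detection: CaspaseGlo luminescence; Timing: 3 h compound at 37 °C, 1 h reagent at RT.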
`CCC1CCCCN1S(=O)(=O)c1ccc(NC(=O)c2nc(S(C)(=O)=O)ncc2Cl)cc1` (stereo not drawn): the AC50 was 4.2 µM.

Turning to `O=C(N=Nc1c(O)[nH]c2ccc([N+](=O)[O-])cc12)c1cc(-c2ccccc2Cl)nc2ccccc12`, the AC50 was > 35 µM (inactive).

On to `COc1cc2cnc(-c3ccccc3)c(-c3cccc(C(F)(F)F)c3)c2cc1OC`, for which the AC50 is > 35 µM (inactive).

`CCc1ccc(NC(=O)c2nc(S(=O)(=O)Cc3ccccc3)ncc2Cl)cc1`: the AC50 was > 35 µM (inactive).

In the case of `Cc1ccc(C(=O)/C=C/C(=O)c2ccc(C)cc2)cc1`, the AC50 is 5.73 µM.

As for `Cc1cccc(NC(=O)CSc2nc(C)c(CC(=O)c3ccc(Br)cc3)c(C)c2C#N)c1C`, the AC50 was > 35 µM (inactive).

For the compound `Cc1ccc(C)c(NC(=S)NC(NC(=O)Cc2cccc3ccccc23)C(Cl)(Cl)Cl)c1` (stereo not drawn), the concentration at half-maximal activity (AC50) is 12 µM.

On to `COc1ccc(NC(=O)C(=O)N/N=C\c2ccc(CNC(=O)C(=O)Nc3ccc(C)c(C)c3)o2)c(OC)c1`, for which the AC50 is 23.5 µM.

As to `CCOC(=O)/C(=C\c1ccc([N+](=O)[O-])cc1)C(=O)c1cc(C(C)=O)c(Nc2ccccc2)s1`, the AC50 is 1.46 µM.

With `CCc1nnc(NC(=O)c2nc(S(=O)(=O)Cc3ccccc3)ncc2Cl)s1`, the AC50 was > 35 µM (inactive).

As to `COc1ccc(C2Nc3ccc4ccccc4c3-c3c2c(=O)oc2ccccc32)cc1` (stereo not drawn), the AC50 was 18 µM.

With `CCOc1cc(C(=O)CSc2nnc(CNc3ccc(Cl)cc3)o2)ccc1NC(=O)CC`, the half-maximal activity concentration (AC50) was 16 µM.

As to `O=C(Nc1ccc(Cl)cc1Cl)c1cccc(N2C(=O)C=CC2=O)c1`, the concentration at half-maximal activity (AC50) was 35.8 µM.

Take `Cc1cc(NC(=O)CSc2nc3cc(Cl)ccc3c(=O)n2Cc2ccco2)no1`: the AC50 is > 35 µM (inactive).

As for `CC(C)(C)c1ccc(C(=O)Nc2ccc(O)c3c(=O)cc(-c4cccc(Cl)c4)oc23)cc1`, the AC50 is > 35 µM (inactive).

For `CC(C)CCN(C(=O)Cc1ccc(Cl)c(Cl)c1)c1c(N)n(Cc2ccccc2)c(=O)[nH]c1=O`, the AC50 was 14.6 µM.

For the compound `C=CC(=O)Nc1ccc(CN2C(=O)N(c3c(Cl)c(OC)cc(OC)c3Cl)Cc3cnc(NCCCCN(CC)CC)nc32)cc1`, the AC50 was > 35 µM (inactive).

Turning to `O=C(NN=C1c2ccccc2-c2ccccc21)c1cccc(Br)c1`, the AC50 was 35.6 µM.

With `CC1CCc2c(sc3nc(C(C)(C)C)nc(N4CCN(C(=O)CCl)CC4)c23)C1` (stereo not drawn), the AC50 was 13 µM.

Regarding `Cc1ccc2nc(N(CCCN(C)C)C(=O)c3ccc(S(=O)(=O)N4CCc5ccccc5C4)cc3)sc2c1`, the AC50 is > 35 µM (inactive).

In the case of `COc1ccc(NC(=O)c2cccc3c2C(=O)c2ccc(-c4ccc(F)cc4OCc4ccccc4)cc2S3(=O)=O)cc1`, the AC50 was > 35 µM (inactive).

For the compound `N#Cc1c(C(F)(F)F)cc(-c2ccccc2)nc1SCC(=O)Nc1sc2c(c1C#N)CCC2`, the AC50 is > 35 µM (inactive).

On to `O=C(Nc1ccc([N+](=O)[O-])cc1)C(Cc1ccccc1)N1C(=O)c2cccc3cccc(c23)C1=O` (stereo not drawn), for which the AC50 is > 35 µM (inactive).

Turning to `O=C(Oc1cccc(/C=N/Nc2nc(Nc3ccccc3)nc(N3CCOCC3)n2)c1)c1ccco1`, the AC50 is > 35 µM (inactive).

In the case of `COC(=O)[C@@]1(C)CC[C@]2(C)CC[C@@]3(C)C(=CC(=O)C4[C@@]5(C)CC[C@H](O)C(C)(C)[C@@H]5CC[C@]43C)[C@H]2C1` (stereo partly drawn), the AC50 was > 35 µM (inactive).

For the compound `COCc1cc(C)nc(SCC(=O)Nc2nc(C)cs2)c1C#N`, the AC50 was > 35 µM (inactive).

In the case of `COc1ccc(OC)c(NC(=O)c2cc(-c3cc(C)ccc3O)n[nH]2)c1`, the AC50 was > 35 µM (inactive).

Take `COc1ccc(-c2oc(=O)c3cc(OC)c(OC)cc3c2/C=C/c2cccc([N+](=O)[O-])c2)cc1`: the AC50 was > 35 µM (inactive).

Consider `CCc1nn(-c2cc(Oc3cccc4ccccc34)nc(-c3ccccc3)n2)c(N)c1C#N`, for which the AC50 is > 35 µM (inactive).

As to `O=C(NC[C@H]1CCCO1)c1cccc2c1C(=O)c1ccc(-c3ccc(F)cc3OCc3ccccc3)cc1S2(=O)=O`, the AC50 was > 35 µM (inactive).

As to `O=C(c1ccc(COc2ccc3ccccc3c2)o1)N1N=C(C(F)F)CC1(O)C(F)F` (stereo not drawn), the AC50 was > 35 µM (inactive).

On to `COc1cc(/C=C(/C#N)c2nc3ccccc3[nH]2)ccc1OCC(=O)Nc1ccccc1C`, for which the AC50 was 5.91 µM.

Turning to `CCc1nnc(NC(=O)CSc2nc(-c3ccccc3)cc(-c3ccc(F)cc3)c2C#N)s1`, the AC50 was 32.2 µM.

Take `COc1cc(SC#N)ccc1N=Cc1c(C)[nH]n(-c2ccc(C)cc2)c1=O`: the AC50 is 34.5 µM.

For `Cc1nn(-c2ccccc2)c(C)c1/C=N/NC(=O)CSc1nc2ccccc2c(=O)n1-c1ccc(Br)cc1`, the AC50 is 36 µM.

As for `COc1ccc(S(=O)(=O)N2CC(O)CC2C(=O)OCC(=O)Nc2ccc(Cl)cn2)cc1` (stereo not drawn), the AC50 was > 35 µM (inactive).

In the case of `CC(C)(C)[C@H](N)C(=O)N[C@H]1CCC2C3CC=C4C[C@@H](O)CC[C@]4(C)C3CC[C@@]21C` (stereo partly drawn), the AC50 is > 35 µM (inactive).

For `COc1ccc(NC(=S)NC(NC(=O)/C=C/c2ccccc2)C(Cl)(Cl)Cl)cc1` (stereo not drawn), the AC50 is > 35 µM (inactive).

For `O=C(NCc1ccccc1Br)c1cccc2c1C(=O)c1ccc(-c3ccc(OC(F)(F)F)cc3)cc1S2(=O)=O`, the AC50 is > 35 µM (inactive).

For `COc1ccc(OC[C@@H](O)CNC(=O)c2cccc3c2C(=O)c2ccc(-c4ccc(F)cc4OCc4ccccc4)cc2S3(=O)=O)cc1`, the AC50 was > 35 µM (inactive).

For the compound `CCS(=O)(=O)c1ncc(Cl)c(C(=O)Nc2ccc(S(=O)(=O)N3CCC(C)CC3)cc2)n1`, the AC50 was > 35 µM (inactive).

For the compound `COc1cccc(C(=O)C(C#N)=C(SC)SC)c1`, the AC50 is > 35 µM (inactive).

Consider `CCOC(=O)c1sc(NC(=O)CSc2nc(C)cc(C)c2C#N)c(C#N)c1C`, for which the AC50 was > 35 µM (inactive).

Consider `COc1ccc(N(C(=O)CCl)C(C(=O)NCCc2ccccc2)c2cccs2)cc1Cl` (stereo not drawn), for which the concentration at half-maximal activity (AC50) is 27.4 µM.

With `O=C(Nc1ccc2oc(-c3ccccc3F)nc2c1)c1ccccc1F`, the AC50 was > 35 µM (inactive).

As to `CCn1c(SCC(=O)c2ccccc2)nnc1-c1cc2cc(Br)ccc2o1`, the AC50 was > 35 µM (inactive).

Consider `COc1ccc2cc(C)c3nnc(SCC(=O)Nc4nc(-c5ccc(F)cc5)cs4)n3c2c1`, for which the AC50 is 26.2 µM.

For `COc1cc(/C=C2/C(=N)N3C=CSC3=NC2=O)ccc1OCCCOc1cc(C)ccc1C`, the AC50 was 22.4 µM.

On to `CC(C)(C)C1CCc2onc(C(=O)Nc3cccc(O)c3)c2C1` (stereo not drawn), for which the AC50 is > 35 µM (inactive).

For `COc1ccc2c(c1)CCc1c(C(=O)Nc3cc(C)n(Cc4ccc(Cl)cc4)n3)noc1-2`, the AC50 is 14.2 µM.

In the case of `CC(CCc1ccccc1)NC(=O)c1ccc(NC(=O)c2ccccc2)cc1` (stereo not drawn), the AC50 was 27.7 µM.

Consider `C#CC(=O)N(c1cc(OC)ccc1OC)C(C(=O)NC1CCCC1)c1cccs1` (stereo not drawn), for which the AC50 was > 35 µM (inactive).

Regarding `NS(=O)(=O)c1ccc(N/N=C2/CCCCC2C2CCCCC2)c([N+](=O)[O-])c1` (stereo not drawn), the AC50 was 33.5 µM.

`CC(=O)Nc1ncnc2c1c(-c1ccc(Cl)cc1)nn2C(C)(C)C`: the AC50 was > 35 µM (inactive).

On to `COc1ccccc1-c1cc(C(F)(F)F)nc(S(=O)(=O)CCCC(=O)NC(C)C)n1`, for which the concentration at half-maximal activity (AC50) was 25.8 µM.

In the case of `CCOc1ccc(OCC(=O)N(CCC2=CCCCC2)c2c(N)n(Cc3ccccc3)c(=O)[nH]c2=O)cc1`, the AC50 is 26.8 µM.

`C/C1=C\[C@@H](C)C/C=C/[C@H]2[C@@H]3O[C@]3(C)[C@@H](C)[C@H]3[C@H](Cc4c[nH]c5ccccc45)NC(=O)[C@]32C(=O)/C=C/C(=O)[C@@H]1O`: the AC50 is 8.71 µM.

On to `CCc1ccc2nc(N(CCCN(C)C)C(=O)c3ccc(S(=O)(=O)N4CCc5ccccc5C4)cc3)sc2c1`, for which the AC50 is > 35 µM (inactive).

`Clc1ccccc1CN(Cc1ccccc1)c1ncnc2nc[nH]c12`: the AC50 was > 35 µM (inactive).

For `CCOC(=O)CSC1=N/C(=C/c2ccc(-n3cncn3)cc2)C(=O)N1C(C)=O`, the AC50 was > 35 µM (inactive).

In the case of `COc1cc(C2CC(c3cccs3)=NN2C(=O)CCl)ccc1OC(F)F` (stereo not drawn), the AC50 is 32.9 µM.

In the case of `O=C(Nc1ccc2oc(-c3ccccc3)nc2c1)c1ccccc1F`, the AC50 was > 35 µM (inactive).

Take `Cc1cccc(CS(=O)(=O)c2ncc(Cl)c(C(=O)Nc3nnc(C(C)C)s3)n2)c1`: the AC50 is > 35 µM (inactive).

For the compound `CCc1nc(N=Nc2c(O)[nH]c3ccccc23)c2c3c(sc2n1)CCC3`, the AC50 was 18.2 µM.

With `Cc1ccc(NC(=O)c2ccc(N/N=C/c3cccc(O)c3)c([N+](=O)[O-])c2)cc1`, the AC50 was 29.8 µM.

As for `Cc1ccc2c(c1)C(=O)C(=O)N2Cc1ccc(Br)cc1`, the AC50 was > 35 µM (inactive).

As for `COc1ccccc1-c1cn[nH]c1-c1ccc(OCc2ccccc2)cc1O`, the AC50 was > 35 µM (inactive).

With `Cc1ccc(C#N)c(SCC(=O)Nc2nccs2)n1`, the AC50 is > 35 µM (inactive).

As for `C=C1/C=C(\C)[C@](C)(O)C[C@H](O)CC(=O)[C@H](O)[C@@H](O)[C@H](C)C[C@H](C)OC(=O)/C(C)=C/CC/C=C/[C@@H]2O[C@H]2C[C@H](C)C1`, the AC50 was > 35 µM (inactive).

Take `CCS(=O)(=O)c1ncc(Cl)c(C(=O)Nc2ccccc2OC)n1`: the AC50 is > 35 µM (inactive).

With `Cc1ccc(CS(=O)(=O)c2ncc(Cl)c(C(=O)Nc3nnc(C(C)C)s3)n2)cc1`, the AC50 is > 35 µM (inactive).

For `COc1ccc(-c2nc(NC(=O)c3n[nH]c(=O)c4ccccc34)sc2C)cc1`, the AC50 is > 35 µM (inactive).

Turning to `Cn1c(=NC(=O)CCl)sc2ccccc21`, the AC50 was > 35 µM (inactive).

On to `Nc1c(C(=O)Nc2ccc(S(=O)(=O)N3CCCC3)cc2)sc2nc3ccc(OC(F)(F)F)cc3cc12`, for which the AC50 is 30.7 µM.

As for `Oc1[nH]c2ccc(Br)cc2c1N=NC(=S)Nc1ccc(F)cc1`, the AC50 is > 35 µM (inactive).

In the case of `CCOc1cc(/C=C2/C(=N)N3C=CSC3=NC2=O)ccc1OCCCOc1ccccc1C`, the AC50 is 8.09 µM.

As for `CC(C)c1cccc(-c2ccc3c(c2)S(=O)(=O)c2cccc(C(=O)NCc4ccccc4Cl)c2C3=O)c1`, the AC50 was > 35 µM (inactive).

Take `COc1cc(CN2CCN(c3cc(C)ccc3C)CC2)ccc1O`: the AC50 was > 35 µM (inactive).

The term AC50 denotes the concentration at which the activity in the assay is half-maximal.
